Laboratory results: ChEMBL document CHEMBL1128495, “Synthetic chemical diversity: solid phase synthesis of libraries of C2 symmetric inhibitors of HIV protease containing diamino diol and diamino alcohol cores” (J Med Chem, 1995)

Experiments:
[1] = molecular target: Human immunodeficiency virus type 1 protease (Human immunodeficiency virus 1, UniProt Q72874); assay: Inhibition of HIV protease
How it was run: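 Fluorometric HIV protease activity assay on unpurified samples. Concentrations were calculated from the weight of unpurified material, with no correction for impurities. Each sample was tested at 3–5 concentrations where feasible, and IC50 was derived from the percent-inhibition data.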

[2] = molecular target: Human immunodeficiency virus type 1 protease (Human immunodeficiency virus 1) (UniProt Q72874); assay: Inhibitory activity against HIV Protease at a dose of 0.5 nM
How it was run: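 Fluorometric HIV protease activity assay run on an unpurified sample. Concentration was based on the weight of unpurified material, with no correction for impurities. Percent inhibition was read at a single concentration of 0.5 nM.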

Structure (SMILES)	IC50 [1] [nM]	inhibition [2] [%]
CC(C)[C@H](NC(=O)Cc1csc(N)n1)C(=O)N[C@@H](Cc1ccccc1)[C@@H](O)[C@H](O)[C@H](Cc1ccccc1)NC(=O)[C@@H](NC(=O)Cc1csc(N)n1)C(C)C	12	–
CC(C)[C@H](NC(=O)C(O)(c1ccccc1)c1ccccc1)C(=O)N[C@@H](Cc1ccccc1)[C@@H](O)[C@H](O)[C@H](Cc1ccccc1)NC(=O)[C@@H](NC(=O)C(O)(c1ccccc1)c1ccccc1)C(C)C	6400	–
CC(C)[C@H](NC(=O)C(O)(c1ccccc1)c1ccccc1)C(=O)N[C@@H](Cc1ccccc1)C[C@H](O)[C@H](Cc1ccccc1)NC(=O)[C@@H](NC(=O)C(O)(c1ccccc1)c1ccccc1)C(C)C	160	–
CC(C)[C@H](NC(=O)CSc1ncccn1)C(=O)N[C@@H](Cc1ccccc1)C[C@H](O)[C@H](Cc1ccccc1)NC(=O)[C@@H](NC(=O)CSc1ncccn1)C(C)C	< 1	–
CC(C)[C@H](NC(=O)CC1NC(=O)NC1=O)C(=O)N[C@@H](Cc1ccccc1)[C@@H](O)[C@H](O)[C@H](Cc1ccccc1)NC(=O)[C@@H](NC(=O)CC1NC(=O)NC1=O)C(C)C (some centres undefined)	9.6	33
COc1cc(CC(=O)N[C@H](C(=O)N[C@@H](Cc2ccccc2)C[C@H](O)[C@H](Cc2ccccc2)NC(=O)[C@@H](NC(=O)Cc2cc(OC)c(OC)c(OC)c2)C(C)C)C(C)C)cc(OC)c1OC	< 1	71

The next lines start with the values.

IC50 [1] [nM]	inhibition [2] [%]	Structure (SMILES)
13	–	Cc1nc(C)c(C(=O)N[C@H](C(=O)N[C@@H](Cc2ccccc2)C[C@H](O)[C@H](Cc2ccccc2)NC(=O)[C@@H](NC(=O)c2sc(C)nc2C)C(C)C)C(C)C)s1
860	–	Cc1nc(C)c(C(=O)N[C@H](C(=O)N[C@@H](Cc2ccccc2)[C@@H](O)[C@H](O)[C@H](Cc2ccccc2)NC(=O)[C@@H](NC(=O)c2sc(C)nc2C)C(C)C)C(C)C)s1
< 1	43	CC(C)[C@H](NC(=O)CC1NC(=O)NC1=O)C(=O)N[C@@H](Cc1ccccc1)C[C@H](O)[C@H](Cc1ccccc1)NC(=O)[C@@H](NC(=O)CC1NC(=O)NC1=O)C(C)C (some centres undefined)
< 1	40	CC(C)[C@H](NC(=O)Cc1csc(N)n1)C(=O)N[C@@H](Cc1ccccc1)C[C@H](O)[C@H](Cc1ccccc1)NC(=O)[C@@H](NC(=O)Cc1csc(N)n1)C(C)C
